Results reported in PubChem BioAssay AID449754 (Broad Institute, 2010).
Records with an inconclusive call do not appear. Calls of active or inactive are those of the source.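 How the source made its calls: active means compounds whose fitted caspase activation AC50 is no more than tenfold above the top tested dose; inconclusive means flat fit with 30 to 70% activity, or a failed fit; inactive means the rest.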

Test system: MEF Bax/Bak KO A1-BIM, caspase-Glo luminescence, 3 h
Assay: caspase activation in Bax/Bak-deficient MEFs, dose response, counter-screen for A1 inhibitor project, cell-based, Bax-Bak knockout MEF, A1-2A-BIM, luminescence (AID 449754);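 further: counterscreen where caspase activation signals off-target toxicity not A1 inhibition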
Procedure, shortened: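 Material: A1-2A-BIM MEFs lacking Bax and Bak / Buffer or medium: RPMI-1640, 10% FBS / Compound: 100 nL pinned compound per well / Timing: 3 h compound at 37 °C, 1 h detection at RT / Technique: CaspaseGlo luminescence, reagent diluted 1:1 in 50 mM HEPES / Read-out basis: caspase activity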

SMILES	AC50
CCc1ccc(NC(=O)c2nc(S(=O)(=O)Cc3ccccc3)ncc2Cl)cc1	> 35 µM (inactive)
Cc1ccc(CS(=O)(=O)c2ncc(Cl)c(C(=O)Nc3nnc(C(C)C)s3)n2)cc1	> 35 µM (inactive)
CCOc1ccc(N2C(=O)/C(=C\c3ccc(O)c(OC)c3)S(=O)(=O)C2c2cccc([N+](=O)[O-])c2)cc1 (stereo not drawn)	> 35 µM (inactive)
Nc1nc(F)nc2c1ncn2[C@@H]1O[C@H](CO)[C@@H](O)[C@H]1O	> 35 µM (inactive)
COc1cc(NC(=O)c2ccccc2)c(OC)cc1NC(=O)Cc1ccc(Br)cc1	> 35 µM (inactive)
COc1cc2ncnc(NCc3ccc(F)cc3)c2cc1OC	> 35 µM (inactive)
N#C/C(=C\c1ccc(OCc2ccccc2)cc1)C(=O)Nc1nc2c(s1)CCN(Cc1ccccc1)C2	> 35 µM (inactive)
CCS(=O)(=O)c1ncc(Cl)c(C(=O)Nc2ccc(S(=O)(=O)N3CCC(C)CC3)cc2)n1	> 35 µM (inactive)
CCOc1ccc(OCC(=O)N(CCC2=CCCCC2)c2c(N)n(Cc3ccccc3)c(=O)[nH]c2=O)cc1	18.8 µM
Cc1cc(C)cc(NC(=O)/C(C#N)=C/c2cn(CC(=O)NCc3ccco3)c3ccccc23)c1	6.71 µM
COC(=O)Cc1csc(/N=C/c2c(O)n(-c3cccc(C(F)(F)F)c3)c(=O)c3ccccc23)n1	28 µM
O=C(Nc1ccc(O)c2c(=O)cc(-c3cccc(Cl)c3)oc12)c1cccc(Cl)c1	> 35 µM (inactive)
N#Cc1c(C(F)(F)F)cc(-c2ccccc2)nc1SCC(=O)Nc1sc2c(c1C#N)CCC2	> 35 µM (inactive)
CCc1ccc2nc(N(CCCN(C)C)C(=O)c3ccc(S(=O)(=O)N4CCc5ccccc5C4)cc3)sc2c1	> 35 µM (inactive)
CCOc1cc(C(=O)CSc2nnc(CNc3ccc(Cl)cc3)o2)ccc1NC(=O)CC	17.6 µM
Cc1ccc(C#N)c(SCC(=O)Nc2nccs2)n1	> 35 µM (inactive)
CCOC(=O)C1=C(c2ccccc2)O/C(=C(/C#N)C(F)(F)F)S1	> 35 µM (inactive)

SMILES	AC50
COc1cc(-c2cc(-c3ccccc3)nc(SCC(=O)Nc3nccs3)c2C#N)cc(OC)c1OC	> 35 µM (inactive)
Cc1ccc(NC(=S)NC(NC(=O)Cc2cccc3ccccc23)C(Cl)(Cl)Cl)cc1 (stereo not drawn)	22.9 µM
CCOC(=O)C(C(=O)OCC)c1cc(Br)c2noc3c2c1C(=O)c1ccccc1-3	> 35 µM (inactive)
Cc1nc(SCc2nc3c([N+](=O)[O-])cccc3[nH]2)c2oc3ccccc3c2n1	> 35 µM (inactive)
O=C(Nc1ccc2oc(-c3ccccc3F)nc2c1)c1ccccc1F	> 35 µM (inactive)
CC(C)(C)[C@H](N)C(=O)N[C@H]1CCC2C3CC=C4C[C@@H](O)CC[C@]4(C)C3CC[C@@]21C (stereo partly drawn)	> 35 µM (inactive)
CC(C)N=c1scc(-c2ccco2)n1/N=C/c1ccc(O)c(O)c1	> 35 µM (inactive)
O=C(CCl)N=c1sccn1Cc1ccccc1Cl	> 35 µM (inactive)
Cc1ccc(NC(=O)c2cc(N3C(=O)C=CC3=O)ccc2N2CCOCC2)cc1Cl	> 35 µM (inactive)
CC1(C)C[C@H](O)[C@]2(CO)[C@H](O)C[C@]3(C)C(=CCC4[C@@]5(C)CC[C@H](O)C(C)(C)C5CC[C@]43C)[C@@H]2C1 (stereo partly drawn)	> 35 µM (inactive)
COc1ccc(OC[C@@H](O)CNC(=O)c2cccc3c2C(=O)c2ccc(-c4ccc(F)cc4OCc4ccccc4)cc2S3(=O)=O)cc1	> 35 µM (inactive)
CC1=NNC(=O)/C1=C\c1cn(-c2ccccc2)nc1-c1cccs1	7.61 µM
CCOc1ccc(NCc2cccn2-c2nnc(N3CCC(C(=O)NCCCN4CC(C)CC(C)C4)CC3)s2)cc1 (stereo not drawn)	> 35 µM (inactive)
O=C(N=Nc1c(O)[nH]c2ccc([N+](=O)[O-])cc12)c1cc(-c2ccccc2Cl)nc2ccccc12	> 35 µM (inactive)
Cc1cc(NC(=O)/C(C#N)=C/c2ccc(-c3ccc(SC(F)F)cc3)o2)n(-c2ccccc2)n1	> 35 µM (inactive)
Cc1occc1-c1nnc(SCC(=O)NCCc2ccccc2)n1Cc1ccccc1	> 35 µM (inactive)
